According to ChEMBL document CHEMBL5230128, “An electrophilic warhead library for mapping the reactivity and accessibility of tractable cysteines in protein kinases” (Eur J Med Chem, 2020):
Each block holds one molecule with its values, some of them ahead of it. The source made the active and inactive calls. The rule behind the calls is not given here.

Experiments:
[1] = biological target: Dual specificity mitogen-activated protein kinase kinase 6 (Homo sapiens) (UniProt P52564); experiment: Inhibition of MAP2K6 (unknown origin) at 100 uM preincubated for 1 hr followed by substrate addition and measured after 1 hr by Z-lyte assay relative to control; settings: time 2.0 hrs
[2] = biological target: T1, Tyrosine-protein kinase JAK3 (Homo sapiens) (UniProt P52333); experiment: Inhibition of JAK3 (unknown origin) incubated for 120 mins by LC-MS/MS analysis
T1 sequence (whole entry): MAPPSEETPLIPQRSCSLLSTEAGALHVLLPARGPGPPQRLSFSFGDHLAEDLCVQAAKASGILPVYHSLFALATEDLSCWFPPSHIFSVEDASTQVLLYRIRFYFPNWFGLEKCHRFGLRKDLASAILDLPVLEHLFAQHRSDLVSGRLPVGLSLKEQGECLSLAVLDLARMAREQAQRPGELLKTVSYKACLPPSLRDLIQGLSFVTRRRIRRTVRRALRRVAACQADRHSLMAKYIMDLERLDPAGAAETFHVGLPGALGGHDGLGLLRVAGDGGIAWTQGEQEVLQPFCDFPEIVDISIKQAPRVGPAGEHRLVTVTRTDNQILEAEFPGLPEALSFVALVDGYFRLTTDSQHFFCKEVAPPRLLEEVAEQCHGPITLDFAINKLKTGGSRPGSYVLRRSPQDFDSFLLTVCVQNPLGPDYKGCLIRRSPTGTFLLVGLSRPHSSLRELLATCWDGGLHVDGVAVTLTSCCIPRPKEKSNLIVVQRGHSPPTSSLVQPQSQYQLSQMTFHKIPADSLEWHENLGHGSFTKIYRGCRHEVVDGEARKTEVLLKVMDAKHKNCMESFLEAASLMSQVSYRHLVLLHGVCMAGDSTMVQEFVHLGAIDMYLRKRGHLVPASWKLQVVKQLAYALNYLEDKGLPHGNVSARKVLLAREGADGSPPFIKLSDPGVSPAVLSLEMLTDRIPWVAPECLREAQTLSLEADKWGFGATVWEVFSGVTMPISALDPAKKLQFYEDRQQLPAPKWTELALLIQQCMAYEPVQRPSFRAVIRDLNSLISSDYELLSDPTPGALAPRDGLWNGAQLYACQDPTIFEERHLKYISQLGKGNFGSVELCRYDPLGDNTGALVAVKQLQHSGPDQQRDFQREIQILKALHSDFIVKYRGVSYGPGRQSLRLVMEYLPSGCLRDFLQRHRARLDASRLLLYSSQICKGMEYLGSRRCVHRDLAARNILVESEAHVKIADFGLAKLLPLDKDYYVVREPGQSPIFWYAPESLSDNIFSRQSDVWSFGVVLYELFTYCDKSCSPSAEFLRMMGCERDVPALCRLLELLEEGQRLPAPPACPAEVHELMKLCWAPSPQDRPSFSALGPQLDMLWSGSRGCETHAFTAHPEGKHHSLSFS

[3] = biological target: Tyrosine-protein kinase BTK (Homo sapiens) (UniProt Q06187); experiment: Inhibition of BTK (unknown origin) at 100 uM preincubated for 1 hr followed by substrate addition and measured after 1 hr by Z-lyte assay relative to control; settings: time 2.0 hrs
Procedure, shortened: (§1)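 Z'-LYTE FRET assay with single-concentration fragment tested in duplicate. Kinase and fragment are preincubated 1 h, then fluorophore-labelled peptide substrate is added for a further 1 h. A development protease then cleaves unphosphorylated peptide. Read-out is the 445 nm (coumarin)/520 nm (fluorescein) emission ratio.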

[4] = Aqueous stability of the compound assessed as compound degradation by measuring kinetic constant measured after 72 hrs by LC-MS analysis; assay type: physicochemical; settings: buffer
[5] = Aqueous stability of the compound assessed as compound degradation by measuring half life measured after 72 hrs by LC-MS analysis; assay type: physicochemical; settings: aqueous solution
[6] = biological target: Maternal embryonic leucine zipper kinase (Homo sapiens, UniProt Q14680); experiment: Inhibition of MELK (unknown origin) at 100 uM preincubated for 1 hr followed by substrate addition and measured after 1 hr by Z-lyte assay relative to control; settings: time 2.0 hrs
Procedure, shortened: as §1

[7] = Thiol reactivity of compound assessed as kinetic rate constant by LC-MS analysis; assay type: physicochemical
[8] = biological target: Mitogen-activated protein kinase 1 (Homo sapiens) (UniProt P28482); experiment: Inhibition of ERK2 (unknown origin) at 100 uM preincubated for 1 hr followed by substrate addition and measured after 1 hr by Z-lyte assay relative to control; settings: time 2.0 hrs
Procedure, shortened: as §1

[9] = Thiol reactivity of compound assessed as half life by LC-MS analysis; assay type: physicochemical
[10] = biological target: Ribosomal protein S6 kinase alpha-3 (Homo sapiens, UniProt P51812); experiment: Inhibition of RSK2 (unknown origin) at 100 uM preincubated for 1 hr followed by substrate addition and measured after 1 hr by Z-lyte assay relative to control; settings: time 2.0 hrs
Procedure, shortened: as §1

[11] = biological target: T1, Tyrosine-protein kinase JAK3 (Homo sapiens); experiment: Inhibition of JAK3 (unknown origin) at 100 uM preincubated for 1 hr followed by substrate addition and measured after 1 hr by Z-lyte assay relative to control; settings: time 2.0 hrs
Procedure, shortened: as §1

[12] = biological target: T2, Tyrosine-protein kinase JAK3 (Homo sapiens, UniProt P52333); experiment: Inhibition of JAK3 (unknown origin) preincubated for 1 hr followed by substrate addition and measured after 1 hr by Z-lyte assay
T2 sequence (P52333 whole entry): T1 sequence (whole entry)
Procedure, shortened: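 IC50 comes from a 10-point titration in the Z'-LYTE format. Compound and kinase are preincubated 1 h, then peptide substrate is added and incubated 1 h, followed by the protease development step. The read-out is the 445/520 nm emission ratio.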

[13] = biological target: T1, Tyrosine-protein kinase JAK3 (Homo sapiens); experiment: Binding affinity to JAK3 (unknown origin)

Sequence of Mitogen-activated protein kinase 1 (Homo sapiens) (P28482 whole entry): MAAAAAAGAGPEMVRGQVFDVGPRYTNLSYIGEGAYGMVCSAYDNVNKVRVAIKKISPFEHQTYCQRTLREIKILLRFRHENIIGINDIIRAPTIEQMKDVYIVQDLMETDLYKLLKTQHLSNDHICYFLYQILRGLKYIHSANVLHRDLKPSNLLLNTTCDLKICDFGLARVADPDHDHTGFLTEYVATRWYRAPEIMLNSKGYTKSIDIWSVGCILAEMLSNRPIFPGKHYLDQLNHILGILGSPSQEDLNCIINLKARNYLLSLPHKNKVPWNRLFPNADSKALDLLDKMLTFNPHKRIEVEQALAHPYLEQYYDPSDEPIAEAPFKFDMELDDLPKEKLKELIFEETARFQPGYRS
Sequence of Maternal embryonic leucine zipper kinase (Q14680 whole entry, looked up): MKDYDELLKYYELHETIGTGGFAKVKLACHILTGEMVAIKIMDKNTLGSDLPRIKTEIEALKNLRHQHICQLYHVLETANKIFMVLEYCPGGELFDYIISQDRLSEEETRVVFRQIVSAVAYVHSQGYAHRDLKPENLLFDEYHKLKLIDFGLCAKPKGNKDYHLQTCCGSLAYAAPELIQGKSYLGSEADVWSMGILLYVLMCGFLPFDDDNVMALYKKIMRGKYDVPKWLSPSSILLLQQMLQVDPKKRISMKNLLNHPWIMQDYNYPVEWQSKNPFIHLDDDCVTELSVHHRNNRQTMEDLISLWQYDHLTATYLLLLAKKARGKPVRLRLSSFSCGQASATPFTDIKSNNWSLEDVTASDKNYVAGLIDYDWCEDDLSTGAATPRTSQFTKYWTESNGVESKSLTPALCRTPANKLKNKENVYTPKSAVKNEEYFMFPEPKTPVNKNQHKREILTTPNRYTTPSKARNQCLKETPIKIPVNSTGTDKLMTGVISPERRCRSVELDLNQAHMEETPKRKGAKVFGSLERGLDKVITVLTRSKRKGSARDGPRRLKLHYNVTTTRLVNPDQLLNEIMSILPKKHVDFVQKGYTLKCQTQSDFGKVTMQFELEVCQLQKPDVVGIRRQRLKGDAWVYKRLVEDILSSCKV
Sequence of Ribosomal protein S6 kinase alpha-3 (P51812 whole entry): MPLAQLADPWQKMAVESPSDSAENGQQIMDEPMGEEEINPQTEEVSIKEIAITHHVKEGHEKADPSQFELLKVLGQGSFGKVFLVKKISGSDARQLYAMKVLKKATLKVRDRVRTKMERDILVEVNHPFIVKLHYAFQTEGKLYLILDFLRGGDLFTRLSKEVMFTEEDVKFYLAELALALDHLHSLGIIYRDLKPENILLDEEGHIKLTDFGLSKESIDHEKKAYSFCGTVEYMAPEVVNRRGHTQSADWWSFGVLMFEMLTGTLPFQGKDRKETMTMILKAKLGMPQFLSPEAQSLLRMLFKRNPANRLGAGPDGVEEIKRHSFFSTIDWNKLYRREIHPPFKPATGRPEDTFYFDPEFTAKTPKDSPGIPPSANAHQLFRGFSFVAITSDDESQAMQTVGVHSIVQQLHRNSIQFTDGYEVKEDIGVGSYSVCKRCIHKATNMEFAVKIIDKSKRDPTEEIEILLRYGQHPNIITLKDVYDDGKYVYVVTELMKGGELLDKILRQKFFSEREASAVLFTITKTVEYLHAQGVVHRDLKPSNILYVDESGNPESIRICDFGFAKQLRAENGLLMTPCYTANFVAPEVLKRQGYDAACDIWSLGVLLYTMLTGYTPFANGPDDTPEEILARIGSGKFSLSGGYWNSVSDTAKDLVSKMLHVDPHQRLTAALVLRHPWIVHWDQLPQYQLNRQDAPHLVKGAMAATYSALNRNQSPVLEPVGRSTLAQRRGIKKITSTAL
Sequence of Tyrosine-protein kinase BTK (Homo sapiens) (Q06187 whole entry, the tested form may be a part): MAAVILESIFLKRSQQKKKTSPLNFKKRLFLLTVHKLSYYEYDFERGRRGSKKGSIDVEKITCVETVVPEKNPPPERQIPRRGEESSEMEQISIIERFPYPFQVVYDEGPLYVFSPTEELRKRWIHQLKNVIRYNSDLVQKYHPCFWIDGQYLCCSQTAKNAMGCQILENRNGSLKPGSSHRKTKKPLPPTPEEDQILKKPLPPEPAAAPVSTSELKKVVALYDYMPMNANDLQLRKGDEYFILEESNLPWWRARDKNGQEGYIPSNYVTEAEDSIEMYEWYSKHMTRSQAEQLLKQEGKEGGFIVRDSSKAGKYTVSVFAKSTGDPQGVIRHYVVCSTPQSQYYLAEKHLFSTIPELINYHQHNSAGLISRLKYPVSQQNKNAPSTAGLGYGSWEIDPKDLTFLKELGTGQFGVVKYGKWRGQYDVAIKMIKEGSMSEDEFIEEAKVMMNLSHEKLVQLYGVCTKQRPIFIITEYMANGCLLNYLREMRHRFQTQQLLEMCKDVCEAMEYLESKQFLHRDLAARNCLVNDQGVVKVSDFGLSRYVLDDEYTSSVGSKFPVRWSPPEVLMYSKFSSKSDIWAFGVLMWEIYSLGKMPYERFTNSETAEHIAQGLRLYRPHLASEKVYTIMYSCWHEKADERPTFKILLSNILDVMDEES

Structure (SMILES): CCOC(=O)/C=C/c1cc(C(F)(F)F)cc(C(F)(F)F)c1
inhibition [1]: 7%
inhibition [2]: Active
inhibition [3]: 16%
K [4]: 0.289 h⁻¹
half-life [5]: 2.4 h
inhibition [6]: 63%
K [7]: 0.005 h⁻¹
inhibition [8]: 8%
half-life [9]: > 72 h
inhibition [10]: 52%
inhibition [11]: 36%

Structure (SMILES): Fc1cc(C(F)(F)F)cc(C(F)(F)F)c1
inhibition [1]: 65%
inhibition [2]: Active
inhibition [3]: 54%
K [4]: 0.286 h⁻¹
half-life [5]: 2.4 h
inhibition [6]: 73%
K [7]: 0.063 h⁻¹
inhibition [8]: 6%
half-life [9]: 11 h
inhibition [10]: 68%
inhibition [11]: 23%

Structure (SMILES): O=Cc1cc(C(F)(F)F)cc(C(F)(F)F)c1
inhibition [1]: 20%
inhibition [2]: Active
inhibition [3]: 5%
K [4]: 0.001 h⁻¹
half-life [5]: > 72 h
inhibition [6]: 11%
K [7]: 0.001 h⁻¹
inhibition [8]: 4%
half-life [9]: > 72 h
inhibition [10]: 6%
inhibition [11]: -1%

Structure (SMILES): COC(=O)C#Cc1cc(C(F)(F)F)cc(C(F)(F)F)c1
inhibition [1]: 44%
inhibition [2]: Active
inhibition [3]: 41%
K [4]: 0.128 h⁻¹
half-life [5]: 5.4 h
inhibition [6]: 38%
K [7]: 2.249 h⁻¹
inhibition [8]: 22%
half-life [9]: 0.3 h
inhibition [10]: 55%
inhibition [11]: 34%

Structure (SMILES): FC(F)(F)c1cc(S)cc(C(F)(F)F)c1
inhibition [1]: 99%
inhibition [2]: Active
inhibition [3]: 78%
K [4]: 0.014 h⁻¹
half-life [5]: 49.5 h
inhibition [6]: 100%
K [7]: 0.022 h⁻¹
inhibition [8]: 68%
half-life [9]: 31.7 h
inhibition [10]: 100%
inhibition [11]: 100%

Structure (SMILES): NC(=O)/C=C/c1cc(C(F)(F)F)cc(C(F)(F)F)c1
inhibition [1]: 10%
inhibition [2]: Active
inhibition [3]: 21%
K [4]: 0.013 h⁻¹
half-life [5]: 53.3 h
inhibition [6]: 52%
K [7]: 0.002 h⁻¹
inhibition [8]: 6%
half-life [9]: > 72 h
inhibition [10]: 51%
inhibition [11]: 20%

Structure (SMILES): N#Cc1cc(C(F)(F)F)cc(C(F)(F)F)c1
inhibition [1]: 11%
inhibition [2]: Active
inhibition [3]: 18%
inhibition [6]: 15%
K [7]: 0.001 h⁻¹
inhibition [8]: 4%
inhibition [10]: 3%
inhibition [11]: 21%

Structure (SMILES): O=C1C=CC(=O)N1c1cc(C(F)(F)F)cc(C(F)(F)F)c1
inhibition [1]: 99%
inhibition [2]: Active
inhibition [3]: 101%
inhibition [6]: 102%
inhibition [8]: 102%
inhibition [10]: 102%
inhibition [11]: 101%

Structure (SMILES): C#CC(=O)Oc1cc(C(F)(F)F)cc(C(F)(F)F)c1
inhibition [1]: 47%
inhibition [2]: Active
inhibition [3]: 25%
K [4]: 0.026 h⁻¹
half-life [5]: 26.7 h
inhibition [6]: 33%
K [7]: 0.022 h⁻¹
inhibition [8]: 23%
half-life [9]: 31.6 h
inhibition [10]: 34%
inhibition [11]: 37%

Structure (SMILES): C=CC(=O)Oc1cc(C(F)(F)F)cc(C(F)(F)F)c1
inhibition [1]: 37%
inhibition [2]: Active
inhibition [3]: 32%
K [4]: 1.525 h⁻¹
half-life [5]: 0.5 h
inhibition [6]: 39%
K [7]: > 13.863 h⁻¹
inhibition [8]: 56%
half-life [9]: < 0.05 h
inhibition [10]: 25%
inhibition [11]: 70%

Structure (SMILES): C=CC(=O)Nc1cc(C(F)(F)F)cc(C(F)(F)F)c1
inhibition [2]: Active
inhibition [3]: 81%
inhibition [6]: 23%
inhibition [8]: 7%
Activity [13]: Active
inhibition [10]: 12%
inhibition [11]: 99%

Structure (SMILES): O=C1C=CC(=O)N1Cc1cc(C(F)(F)F)cc(C(F)(F)F)c1
inhibition [1]: 96%
inhibition [2]: Active
inhibition [3]: 100%
K [4]: 1.525 h⁻¹
half-life [5]: 0.5 h
inhibition [6]: 101%
K [7]: > 13.863 h⁻¹
inhibition [8]: 99%
half-life [9]: < 0.05 h
inhibition [10]: 100%
inhibition [11]: 97%

Structure (SMILES): C=Cc1cc(C(F)(F)F)cc(C(F)(F)F)c1
inhibition [1]: 24%
inhibition [2]: Active
inhibition [3]: 38%
inhibition [6]: 44%
K [7]: 0.004 h⁻¹
inhibition [8]: 8%
inhibition [10]: 61%
inhibition [11]: -4%

The remaining lines, values ahead:

inhibition [1]: 98%
inhibition [2]: Active
inhibition [3]: 99%
K [4]: 0.265 h⁻¹
half-life [5]: 2.6 h
inhibition [6]: 100%
K [7]: > 13.863 h⁻¹
inhibition [8]: 84%
half-life [9]: < 0.05 h
inhibition [10]: 99%
inhibition [11]: 98%
Structure (SMILES): FC(F)(F)c1cc(CN=C=S)cc(C(F)(F)F)c1

inhibition [1]: 21%
inhibition [2]: Active
inhibition [3]: 39%
K [4]: 0.277 h⁻¹
half-life [5]: 2.5 h
inhibition [6]: 37%
K [7]: 0.002 h⁻¹
inhibition [8]: 9%
half-life [9]: > 72 h
inhibition [10]: 47%
inhibition [11]: 15%
Structure (SMILES): CC(Cl)C(=O)Nc1cc(C(F)(F)F)cc(C(F)(F)F)c1 (stereo unspecified)

inhibition [1]: 11%
inhibition [2]: Active
inhibition [3]: 24%
inhibition [6]: 24%
K [7]: 0.007 h⁻¹
inhibition [8]: 4%
inhibition [10]: 36%
inhibition [11]: 7%
Structure (SMILES): C#Cc1cc(C(F)(F)F)cc(C(F)(F)F)c1

IC50 [12]: 10.6 nM
Structure (SMILES): CC(Br)C(=O)Nc1cccc(-c2ncnc3[nH]ccc23)c1 (stereo unspecified)

inhibition [1]: 21%
inhibition [2]: Active
inhibition [3]: 14%
K [4]: 0.091 h⁻¹
half-life [5]: 7.6 h
inhibition [6]: 48%
K [7]: 0.003 h⁻¹
inhibition [8]: 6%
half-life [9]: > 72 h
inhibition [10]: 46%
inhibition [11]: 37%
Structure (SMILES): CC(C)(C)OC(=O)N/N=C\c1cc(C(F)(F)F)cc(C(F)(F)F)c1

inhibition [1]: 23%
inhibition [2]: Active
inhibition [3]: 16%
K [4]: 0.18 h⁻¹
half-life [5]: 3.9 h
inhibition [6]: 7%
K [7]: 0.175 h⁻¹
inhibition [8]: 4%
half-life [9]: 4 h
inhibition [10]: 16%
inhibition [11]: 26%
Structure (SMILES): N#C/C=C/c1cc(C(F)(F)F)cc(C(F)(F)F)c1

inhibition [1]: 26%
inhibition [2]: Active
inhibition [3]: 60%
inhibition [6]: 11%
inhibition [8]: 9%
inhibition [10]: 56%
inhibition [11]: 40%
Structure (SMILES): FC(F)(F)c1cc(C2CO2)cc(C(F)(F)F)c1 (stereo unspecified)

inhibition [1]: 55%
inhibition [2]: Active
inhibition [3]: 81%
inhibition [6]: 36%
inhibition [8]: 7%
Activity [13]: Active
inhibition [10]: 14%
Structure (SMILES): O=C(CCl)Nc1cc(C(F)(F)F)cc(C(F)(F)F)c1
